Lmaj promast – Leishmania major promastigote growth inhibition, primary screen. 9% of 200,000 active. Leishmania major promastigotes, resazurin fluorescence viability. inhibition, % at 10 µM; in the data active = inhibition above about 50%;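 note: promastigotes grown with compound for 44 hours at 28 °C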
SKKanGAS inh – S. pyogenes SKKanGAS growth inhibitors in kanamycin, primary screen, streptokinase expression inhibitor project, SKKanGAS strain, BacTiter-Glo luminescence | 6 h | inhibition, % at 7.5 µM | 1.3% of 300,000 active;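 active = mean replicate score, as percent of positive control median, at least 50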;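 note: strain carries kanamycin resistance gene driven by streptokinase promoter and grows in 40 µg/ml kanamycin; loss of luminescence reflects streptokinase promoter inhibition or plain growth inhibition; 0% = median of DMSO wells and 100% = positive control at its reference dose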
CSC inhib – cancer stem cell viability inhibitors, primary screen, luminescence. AID 2717, 2010. 1.1% of 300,000 active. cancer stem cell-like cells viability. inhibition, % at 7.5 µM; in the data active = inhibition above about 75%; tested in HMLE shEcad cells
T cruzi inh – inhibitors of intracellular T. cruzi growth, primary screen, luminescence, NIH3T3 host cells; inhibition, % (test concentration not listed); AID 1885, 2009; T. cruzi beta-gal in NIH3T3, 90 h; 1.4% of 300,000 active;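 active = mean inhibition across valid replicates above about 55%, limit read from the data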;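 note: signal also drops with host cell toxicity which is not excluded here; 0% = plate median of DMSO wells and 100% = zero luminescence signal; higher percent means less beta-gal luminescence so fewer parasites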
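System: Mouse NIH/3T3 fibroblasts infected with β-gal-expressing T. cruzi Tulahuen C4 | Quantity: NIH/3T3 cells, 5,000 per well | Reagent: 5000 reporter trypomastigotes per well | Dosing: Compound pinned at 50 nL/well, DMSO | Schedule: 3 h host attachment, then at least 90 h co-culture | Detection: GalScreen luminescence, 60 min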
Mdm2 MdmX PPI – inhibitors of human Mdm2-MdmX association, primary screen, cell-based, luminescence, split luciferase, SaOS-2, uHTS; AID 485346, 2010; 3% of 330,000 active; SaOS-2 split-luciferase Mdm2/MdmX complementation; inhibition, % at 8 µM;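 active = inhibition of at least 50% at 8 µM in the primary screen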
Target sequence (O15151 whole entry, looked up): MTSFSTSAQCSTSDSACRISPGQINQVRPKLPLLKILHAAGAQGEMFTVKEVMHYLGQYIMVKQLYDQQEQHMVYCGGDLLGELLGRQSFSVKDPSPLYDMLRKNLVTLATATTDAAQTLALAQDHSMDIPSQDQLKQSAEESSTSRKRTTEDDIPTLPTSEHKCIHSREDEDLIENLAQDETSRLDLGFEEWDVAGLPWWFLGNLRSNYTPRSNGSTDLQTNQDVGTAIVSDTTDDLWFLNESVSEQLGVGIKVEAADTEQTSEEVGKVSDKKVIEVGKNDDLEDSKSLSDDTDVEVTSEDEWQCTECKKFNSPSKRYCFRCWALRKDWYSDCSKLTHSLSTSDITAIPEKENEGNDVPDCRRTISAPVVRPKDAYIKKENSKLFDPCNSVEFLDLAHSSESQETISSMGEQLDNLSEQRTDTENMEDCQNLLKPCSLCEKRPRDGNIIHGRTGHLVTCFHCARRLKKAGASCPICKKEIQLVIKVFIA
Target sequence (Q00987 whole entry, looked up): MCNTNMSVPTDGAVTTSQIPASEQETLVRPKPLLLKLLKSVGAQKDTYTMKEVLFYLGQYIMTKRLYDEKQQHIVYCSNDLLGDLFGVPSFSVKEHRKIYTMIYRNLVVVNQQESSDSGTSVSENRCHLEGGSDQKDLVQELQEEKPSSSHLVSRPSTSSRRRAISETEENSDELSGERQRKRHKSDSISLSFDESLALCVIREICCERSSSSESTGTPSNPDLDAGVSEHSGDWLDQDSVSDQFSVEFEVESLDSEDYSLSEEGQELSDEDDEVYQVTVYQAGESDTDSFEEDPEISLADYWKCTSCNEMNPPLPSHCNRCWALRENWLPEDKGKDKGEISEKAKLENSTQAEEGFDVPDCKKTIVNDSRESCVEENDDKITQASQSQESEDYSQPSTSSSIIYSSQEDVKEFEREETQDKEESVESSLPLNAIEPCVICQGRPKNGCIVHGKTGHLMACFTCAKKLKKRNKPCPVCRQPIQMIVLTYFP
Beta cell apopt – inhibitors of cytokine-induced beta cell apoptosis, primary screen, luminescence; INS-1E cytokine-induced death, ATP luminescence, 48 h; percent of positive-control rescue, neutral wells zero; protection from apoptosis, % (no concentration beside the values); 0.8% of 300,000 active; AID 435005, 2010;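 active = Every replicate reaches about 75%, or at least half do and their mean reaches it too, limit read from the data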;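 note: 0% = cytokine-treated negative control wells and 100% = positive control rescue; higher means more ATP so stronger rescue from cytokine killing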
Active calls of the source: *; ? = inconclusive; / = no result shown. Rows were chosen to be rich in hits. Some 9.4% of all compounds tested hit in one or more screens of this group.

SMILES	Lmaj promast	SKKanGAS inh	CSC inhib	T cruzi inh	Mdm2 MdmX PPI	Beta cell apopt
CCNC(=S)N/N=C/c1ccc(C#N)cc1	-2	-2	/	-21	-32	6
CCN(CC)S(=O)(=O)c1cnccc1N1CCN(c2cccc(Cl)c2)CC1	100*	1	5	65*	21	/
CC(=O)c1c(O)c2ccccc2n(C)c1=O	-4	18	/	-15	24	2
Nc1cc(-c2ccc(OC(F)(F)F)cc2)nn1-c1ccc(Cl)c(Cl)c1	/	67*	82*	5	0	-10
COc1cccc(CNc2ccc(C)c(Cl)c2)c1	-3	4	7	2	-25	8
COc1ccc(C2c3[nH]c4ccccc4c3C[C@H]3C(=O)N(C4CCN(Cc5ccccc5)CC4)CC(=O)N23)c(OC)c1 (stereo partly specified)	/	-3	8	25	21	15
Cc1ccc(NC(=O)Cc2c[nH]c3ccccc23)cc1S(=O)(=O)N1CCCCCC1	92*	3	18	7	3	5
O=C(NNC(=S)NC(=O)c1ccccc1)c1cccnc1	/	27	1	-3	12	0
CCCCNS(=O)(=O)CCNCc1ccco1	/	/	/	/	15	/
CCOc1cc(CNCCO)cc(Br)c1OCc1ccccc1	75*	0	19	22	17	27
CC(C)(C)c1cc(CCC(=O)NNC(=O)c2ccncc2)cc(C(C)(C)C)c1O	/	/	/	/	10	/
COc1cccc(OCc2cc(C(=O)N(C)Cc3nccn3C)no2)c1	/	-2	-12	5	-49	-9
O=c1cc(N2CCCCC2)c(-c2ccccc2)nn1Cc1ccccc1	13	/	105*	48	13	4
Cc1cc(Cl)c(S(=O)(=O)N2CCN(c3ccc(F)cc3)CC2)cc1OCC(N)=O	-8	6	11	5	32	/
CN1CCc2nc(SCC(=O)Nc3cccc(F)c3)c(C#N)c(-c3cccs3)c2C1	34	-3	3	55*	15	-14
COc1ccc(S(=O)(=O)Nc2ccc(F)cc2)cc1N(C)S(=O)(=O)c1ccc(Cl)cc1	100*	-12	-10	?	26	9
COc1ccccc1OCC(=O)NNC(=O)c1c(-c2ccccc2Cl)noc1C	-2	7	-3	-11	-3	3
COc1ccc(Cn2c(O)c(C=Nc3ccc(O)cc3)c3ccccc3c2=O)cc1	94*	20	67	27	30	1
CC(CCc1ccccc1)NC(=O)CN1CCN(c2ccc(O)cc2)CC1 (stereo unspecified)	64*	8	15	19	6	3
CCCCCCCc1ccc(-c2ccc(O)cc2)nc1	-1	17	85*	41	-60	-2
O=C(C1CCCCC1)N1CCC(c2nc3c(nnn3Cc3c(F)cccc3Cl)c(=O)[nH]2)CC1	1	68*	-2	4	6	10
O=C(NCc1nnc2c(C(F)(F)F)cc(Cl)cn12)c1ccc(Br)o1	/	-1	-14	-7	32	0
CC(OC(=O)Cn1cnc2ccccc2c1=O)C(=O)NCc1ccccc1 (stereo unspecified)	/	-4	-7	-4	21	-9
COc1ccc(NC(=O)C2CC(=O)n3cnnc3S2)cc1 (stereo unspecified)	98*	-4	0	20	21	0
CCc1ccc(-c2cc(C(=O)NCc3ccccn3)c3ccccc3n2)cc1	97*	1	-7	4	6	-7
SMILES	Lmaj promast	SKKanGAS inh	CSC inhib	T cruzi inh	Mdm2 MdmX PPI	Beta cell apopt
COc1ccccc1NC(=S)NC(=O)c1ccc(-c2ccc(Cl)cc2)o1	-1	-13	-6	25	27	1
CCCCOc1cccc(C(=O)NC(=S)Nc2cccnc2)c1	51*	-9	-11	1	-2	-13
CCN(CC)S(=O)(=O)c1cccc(C(=O)NC(Cc2c[nH]c3ccccc23)c2nnc3n2CCC3)c1 (stereo unspecified)	63*	-2	6	-2	-1	0
Cc1cc2nc(-c3ccc(SCc4ccc(C#N)cc4)nc3)[nH]c2cc1C	62*	38	16	56*	19	9
Cn1c(N/N=C/c2c[nH]c3ccccc23)nc2ccccc21	101*	29	-16	8	-94	29
CC1CCCN(C(=S)SCC(=O)c2cc(Br)cc(Br)c2O)C1 (stereo unspecified)	15	56*	28	-19	-13	-2
COc1ccc(Cl)cc1N/C(N)=N/c1nc(CSc2ccc(C)cc2)cc(=O)[nH]1	12	8	-7	26	4	12
CCCCn1c(SCC(=O)NC2CC2)nnc1-c1ccncc1	/	-4	-9	6	1	-3
C/C(O)=C\c1nc2ccccc2oc1=O	65*	6	27	-41	15	-24
O=C(CSc1cn(Cc2ccccc2)c2ccccc12)N1CCOCC1	-4	-4	8	3	-80	-6
O=[N+]([O-])c1cccc(-c2ccc(/C=N/NC(=S)NCc3ccco3)o2)c1	/	12	49	30	34	17
Cc1ccc2nc(-c3ccccc3Cl)cc(C(=O)Nc3cc(C)on3)c2c1	55*	-5	4	14	29	-2
COCCCNC(=O)CN(CCc1ccccc1)S(=O)(=O)c1ccc(C)cc1	3	-2	-9	-6	11	-7
Cc1cc(O)c(C(=O)Nc2cccc(Cl)c2)c(=O)n1C	/	1	-5	3	41	-3
CN(C)CCCNC(=O)c1ccccn1	-5	-5	-17	-18	-11	-11
COc1ccc(Cl)cc1-c1nc(-c2ccc(NC(=O)c3cccs3)cc2)no1	65*	16	6	?	1	34
CC1CCN(C(=O)C2CCCN(S(=O)(=O)c3ccc4c(c3)CC(C)N4C(=O)C3CC3)C2)CC1 (stereo unspecified)	/	1	-5	19	12	6
CCN(CC)S(=O)(=O)c1ccc(-c2nnc(SCC(=O)N3c4ccccc4CC3C)o2)cc1 (stereo unspecified)	-1	-1	0	32	16	-6
Nc1ccccc1SCC(=O)Nc1cccc2ccccc12	/	2	7	9	-9	-2
COc1ccc(NC(=O)N2CCC(CO)(CC3CCCCO3)CC2)c(OC)c1 (stereo unspecified)	/	-11	2	-15	0	3
COc1cccc(NC(=O)COc2cc(O)c3c(c2)OC(C)(C)CC3=O)c1	/	5	-3	-4	-44	-11
Oc1ccc(-c2nccc(-c3ccc(Cl)cc3Cl)n2)cc1	20	3	-16	79*	11	-1

Assay outcomes (PubChem BioAssay)
